ChEMBL document CHEMBL3856197 (Eur J Med Chem, 2016)
Active and inactive are the calls of the source. No cut-off for these calls is given here.

Columns and labels:
Mus musculus [1] = organism: Mus musculus; experiment: Cytotoxicity against BMOL-NT cells assessed as induction of cell death at 100 uM; type: toxicity, cell-based
Outline: (§1)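 Mouse bipotential oval (liver progenitor) line BMOL-NT (passage <15) grown in Williams' E medium with 5% FBS, EGF, IGF-II and insulin. Plated at 1,500 cells/well; next day compound added as a 2x solution to give 1x final. Confluency imaged on Cellavista twice daily for 5 days or until 80% confluent. Growth curves plotted from log confluency; doubling time taken from the log-phase linear portion.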

[2] = Growth inhibition of BMOL-NT cells; type: cell-based; settings: mouse
Outline: (§2)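 BMOL-NT (low passage, p<15) or BMOL-T (p>30) mouse liver progenitor cells in Williams' E medium. Seeded at 1,500 (NT) or 1,000 (T) cells per well, allowed to attach, then compound added as 2x solution to 1x final. Cellavista imaging twice daily for 5 days or until 80% confluent. Log % well coverage plotted against time; doubling time taken from log-phase linear portion.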

[3] = Growth inhibition of BMOL-T cells; type: functional; settings: Mus musculus; outline: as §2
BMOL-T [4] = experiment: Anticancer activity against BMOL-T cells assessed as cell growth inhibition at 100 uM; type: functional, cell-based; settings: Mus musculus; outline: as §2
[5] = Growth inhibition of BMOL-T cells assessed as doubling time at 1 uM (reference value: 27 to 34 hrs); type: functional, Mus musculus; outline: as §2
[6] = Growth inhibition of BMOL-NT cells assessed as population doubling time at 0.5 uM (reference value: 29 to 32.5 hrs); type: cell-based; settings: mouse; outline: as §2
[7] = Growth inhibition of BMOL-NT cells assessed as increase in doubling time at 10 uM after 2 days relative to control; type: cell-based; parameters: scale not given: the % may be the effect or the level left; settings: mouse, 48 h; outline: as §2
[8] = Antimitotic activity against BMOL-NT cells assessed as reduction in mitotic index at 10 uM measured after 3 days by phosphohistone H3 staining-based method; type: cell-based; parameters: scale not given: the % may be the effect or the level left; settings: mouse, 72 h
Outline: (§3)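 BMOL-NT or BMOL-T cells, compound at 10 μM for three days. Fixed in 4% paraformaldehyde/0.1% Triton X-100, then phospho-histone H3 antibody 60 min at room temperature with nuclear counterstain, Cellavista imaging. Colcemid 1 μg/mL overnight as positive control. Mitotic index is % positive cells per well, mean of replicate wells, three cell lots.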

[9] = Growth inhibition of BMOL-NT cells assessed as population doubling time at 2 uM (reference value: 29 to 32.5 hrs); type: cell-based; settings: mouse; outline: as §2
[10] = test system: BMOL-NT cells (Mus musculus); experiment: Growth inhibition of BMOL-NT cells at 10 uM after 2 days relative to control; settings: 48 h, read-out: GI
[11] = Growth inhibition of BMOL-NT cells assessed as doubling time at 4 uM (reference value: 29 to 32.5 hrs); type: cell-based; settings: mouse; outline: as §2
[12] = Growth inhibition of BMOL-NT cells assessed as doubling time at 10 uM (reference value: 29 to 32.5 hrs); type: cell-based; settings: mouse; outline: as §2
[13] = Growth inhibition of BMOL-T cells assessed as increase in doubling time at 8 uM after 2 days relative to control; type: functional, Mus musculus; parameters: scale not given: the % may be the effect or the level left; outline: as §2
[14] = Growth inhibition of BMOL-T cells assessed as doubling time at 10 uM (reference value: 27 to 34 hrs); type: functional, Mus musculus; outline: as §2
[15] = Growth inhibition of BMOL-NT cells assessed as doubling time at 8 uM (reference value: 29 to 32.5 hrs); type: cell-based; settings: mouse; outline: as §2
[16] = Induction of apoptosis in BMOL-NT cells assessed as increase in fragmented DNA at 10 uM measured after 3 days relative to control; type: cell-based; settings: mouse, 72 h
Outline: (§4)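 BMOL-NT or BMOL-T cells, compound at 10 μM for three days. Fixed in 4% paraformaldehyde/0.1% Triton X-100, DNA fragmentation labelling reaction 60 min at 37 °C, nuclear dye 5 min, Cellavista imaging. Cisplatin 8 μg/mL for 24 h as positive control. Apoptotic index is % cells with fragmented DNA per well, three cell lots.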

[17] = Growth inhibition of BMOL-NT cells assessed as increase in doubling time at 8 uM after 2 days relative to control; type: cell-based; parameters: scale not given: the % may be the effect or the level left; settings: mouse, 48 h; outline: as §2
[18] = Growth inhibition of BMOL-T cells assessed as doubling time at 0.5 uM (reference value: 27 to 34 hrs); type: functional, Mus musculus; outline: as §2
[19] = Growth inhibition of BMOL-T cells assessed as doubling time at 2 uM (reference value: 27 to 34 hrs); type: functional, Mus musculus; outline: as §2
[20] = Growth inhibition of BMOL-T cells assessed as increase in doubling time at 10 uM after 2 days relative to control; type: functional, Mus musculus; parameters: scale not given: the % may be the effect or the level left; outline: as §2
[21] = Induction of apoptosis in BMOL-T cells assessed as increase in fragmented DNA at 10 uM measured after 3 days relative to control; type: functional, Mus musculus; outline: as §4
[22] = Antimitotic activity against BMOL-T cells assessed as mitotic index at 10 uM measured after 3 days by phosphohistone H3 staining-based method relative to control; type: functional, Mus musculus; outline: as §3
[23] = Growth inhibition of BMOL-NT cells assessed as population doubling time at 1 uM (reference value: 29 to 32.5 hrs); type: cell-based; settings: mouse; outline: as §2
[24] = Growth inhibition of BMOL-T cells assessed as doubling time at 8 uM (reference value: 27 to 34 hrs); type: functional, Mus musculus; outline: as §2
[25] = Anticancer activity against BMOL-T cells assessed as doubling time at 10 uM; type: functional, Mus musculus; outline: as §2
[26] = Anticancer activity against BMOL-T cells assessed as doubling time at 0 to 6 uM; type: functional, Mus musculus; outline: as §2
Mus musculus [27] = organism: Mus musculus; experiment: Cytotoxicity against BMOL-NT cells assessed as cell growth inhibition at 10 uM; type: toxicity, cell-based; outline: as §2
[28] = Anticancer activity against BMOL-T cells assessed as doubling time at 8 uM; type: functional, Mus musculus; outline: as §2
Mus musculus [29] = organism: Mus musculus; experiment: Cytotoxicity against BMOL-NT cells assessed as doubling time at 0 to 10 uM; type: toxicity, cell-based; outline: as §2
[30] = target: T1, Nuclear factor NF-kappa-B p100 subunit (Mus musculus) (UniProt Q9WTK5); experiment: Inhibition of NF-kappaB2 in BMOL-T cells assessed as reduction in p52 formation by western blot analysis relative to control; type: cell-based; settings: concentration not given here
T1 sequence (whole entry): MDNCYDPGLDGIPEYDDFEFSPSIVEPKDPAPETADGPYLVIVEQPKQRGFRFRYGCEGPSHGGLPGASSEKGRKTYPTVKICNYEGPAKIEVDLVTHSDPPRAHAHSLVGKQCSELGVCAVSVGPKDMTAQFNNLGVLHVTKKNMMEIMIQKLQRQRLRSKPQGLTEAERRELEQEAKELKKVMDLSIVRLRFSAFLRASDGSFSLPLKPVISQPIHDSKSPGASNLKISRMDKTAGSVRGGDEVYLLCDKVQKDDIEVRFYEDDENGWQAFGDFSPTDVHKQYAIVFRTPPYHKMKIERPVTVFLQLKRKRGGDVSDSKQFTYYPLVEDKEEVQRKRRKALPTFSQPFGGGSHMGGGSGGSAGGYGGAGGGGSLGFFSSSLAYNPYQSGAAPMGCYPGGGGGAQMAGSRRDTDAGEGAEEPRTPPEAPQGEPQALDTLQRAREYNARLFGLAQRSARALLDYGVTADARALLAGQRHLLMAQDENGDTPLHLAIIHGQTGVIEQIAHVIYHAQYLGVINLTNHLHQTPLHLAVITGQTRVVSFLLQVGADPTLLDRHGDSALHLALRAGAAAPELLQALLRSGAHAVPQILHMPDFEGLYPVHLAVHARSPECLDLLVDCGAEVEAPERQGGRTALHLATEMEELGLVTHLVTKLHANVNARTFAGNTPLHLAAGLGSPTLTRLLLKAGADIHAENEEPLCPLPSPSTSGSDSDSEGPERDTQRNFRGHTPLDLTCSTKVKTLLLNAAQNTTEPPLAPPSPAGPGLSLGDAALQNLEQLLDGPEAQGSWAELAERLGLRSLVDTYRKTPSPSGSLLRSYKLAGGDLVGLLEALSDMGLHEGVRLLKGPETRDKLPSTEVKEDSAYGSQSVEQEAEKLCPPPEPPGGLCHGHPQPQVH
Outline: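 BMOL-T cells exposed to compound as in the growth assay, lysed in DISC buffer. Western blot with primary antibodies overnight and HRP secondaries 1 h, all diluted in 5% skim milk in TBS-T, chemiluminescent detection. Bands normalised to β-actin; p52/p100 ratio and phospho-p65 compared with control.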

BMOL-T [31] = experiment: Anticancer activity against BMOL-T cells assessed as cell growth inhibition at 10 uM; type: functional, cell-based; settings: Mus musculus; outline: as §2
Mus musculus [32] = organism: Mus musculus; experiment: Cytotoxicity against BMOL-NT cells assessed as induction of cell death up to 100 uM; type: toxicity, cell-based; outline: as §1

In the case of O=C1CCC(N2C(=O)c3ccccc3C2=O)C(=O)N1 (stereo not drawn) [THALIDOMIDE], the Activity (Mus musculus [1]) is reported as “Toxic” and the GI50 [2] is reported as 100 µM.
For CC(C)(C)c1ccc(Nc2ccc3c(c2)C(=O)N(C2CCC(=O)NC2=O)C3=O)cc1 (stereo not drawn), the Activity (Mus musculus [1]) was “Toxic”, the GI50 [3] was 100 µM and the “growth inhibition (GI)” value (BMOL-T [4]) was “Active”. It also gave a GI50 [2] of 100 µM.
In the case of CCCCCc1ccc(Nc2cccc3c2C(=O)N(C2CCC(=O)NC2=O)C3=O)cc1 (stereo not drawn), the Activity (Mus musculus [1]) is reported as “Toxic”, the GI50 [3] is reported as 100 µM and the “growth inhibition (GI)” value (BMOL-T [4]) is reported as “Active”. It also gave a GI50 [2] of 100 µM.
CNC(=O)c1cc(Oc2ccc(NC(=O)Nc3ccc(Cl)c(C(F)(F)F)c3)cc2)ccn1 [SORAFENIB] gave a Time [5] of 33.2 to 34.2 h, a Time [6] of 31.9 to 32.5 h and an Activity [7] of 101 to 134%. The Activity [8] was 66 to 87%, the Time [9] was 33.3 to 33.7 h and the inhibition of growth at 10 µM [10] was 70%. The Time [11] was 37.4 to 37.9 h, the Time [12] was 68 h and the Activity [13] was 36 - 144%. For the same compound, the Time [14] was 79 h, the Time [15] was 58 to 74 h and the fold change (FC) [16] was 2.5 to 18.1. For the same compound, the Activity [17] was 100 to 128%, the Time [18] was 28.05 to 35 h and the Time [19] was 34.4 to 35 h. The Activity [20] was 193 - 235%, the “fold change (FC)” value [21] was 38 and the Activity [22] was 62%. The Time [23] was 32.5 to 34.7 h and the Time [24] was 65 to 66 h.
In the case of Nc1cccc2c1CN(C1CCC(=O)NC1=O)C2=O (stereo not drawn) [LENALIDOMIDE], the Activity (Mus musculus [1]) is reported as “Toxic” and the GI50 [2] is reported as 100 µM.
With CC(C)c1ccc(Nc2cccc3c2C(=O)N(C2CCC(=O)NC2=O)C3=O)cc1 (stereo not drawn) the Activity [8] was “Non-Toxic”, the Time [25] was 30 h and the Time [26] was 23 h. For the same compound, the Activity [13] was 11%, the Activity (Mus musculus [27]) was “Non-Toxic” and the Time [28] was 26 h. For the same compound, the “fold change (FC)” value [16] was 1.5, the Time (Mus musculus [29]) was 31 h and the GI50 [3] was 40 µM. The inhibition [30] was 30%, the Activity [20] was 26 - 27% and the “growth inhibition (GI)” value (BMOL-T [31]) was “Active”. For the same compound, the “fold change (FC)” value [21] was 1.6 - 4, the Activity [22] was 34% and the GI50 [2] was 60 µM.
In the case of CCCCCc1ccc(Nc2ccc3c(c2)C(=O)N(C2CCC(=O)NC2=O)C3=O)cc1 (stereo not drawn), the Activity (Mus musculus [27]) is reported as “Non-Toxic”, the GI50 [3] is reported as 60 µM and the “growth inhibition (GI)” value (BMOL-T [31]) is reported as “Active”. It also gave a GI50 [2] of 60 µM.
With O=CC#Cc1cccc2c1C(=O)N(C1CCC(=O)NC1=O)C2=O (racemic) the Activity (Mus musculus [32]) was “Non-Toxic”.
With O=CC#Cc1ccc2c(c1)C(=O)N(C1CCC(=O)NC1=O)C2=O (stereo not drawn) the Activity (Mus musculus [32]) was “Non-Toxic”.
